Converted amounts (≈) assume the structure as drawn. The source made the active and inactive calls. Bridge positions count the residues as written; N and C are the ends. Peptide text beside a SMILES is read from it. I, II: the chains in the order shown. Where only a bound is given, the exact number is not on record here.

For data set [1], the system named is Listeria monocytogenes. Kind of data set: Antimicrobial activity against Listeria monocytogenes ATCC 19111 infected in BALB/c mouse assessed as reduction in number of recovered CFU in spleen at 100 ug, iv measured after 3 days. Type of data set: functional, organism-based. The gist of the method:
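Mice were infected i.v. with L. monocytogenes and immediately given 100 µg peptide in 100 µl PBS i.v.; PBS alone served as control. On days 1 and 3, liver and spleen were homogenized in PBS/0.1% BSA, serially diluted, and plated on TSA with 5% sheep blood. Colonies were counted after 18 h at 37°C. Three independent experiments; mean ± SD.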

For data set [2], the system named is Listeria monocytogenes. Description: Antimicrobial activity against Listeria monocytogenes ATCC 19111 infected in BALB/c mouse assessed as survival of mouse at 4 mg/kg, iv administered immediately after bacterial challenge measured after 15 days. The format is functional. The conditions noted are these: ATCC 19111, 360 h. A digest of the protocol:
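L. monocytogenes grown 18 h at 37°C in brain heart infusion broth and frozen at –80°C; viability checked by plating. Mice infected via tail vein with 2 x 10^5 bacteria each. A single 4 mg/kg i.v. dose in 100 µl PBS was given immediately or 2 h after infection; PBS vehicle controls. Ten mice per group; survivors counted daily for 15 days.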

Data set [3] has as its system Listeria monocytogenes. Kind of data set: Antibacterial activity against Listeria monocytogenes ATCC 19111 in assay tube containing mixture of erythrocyte/Listeria monocytogenes cells assessed as logarithmic reduction in CFU after 30 mins. The format is functional. A digest of the protocol: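 Washed mid-log L. monocytogenes (final 1 x 10^5 CFU/ml) was mixed with human blood cells (final 5 x 10^8 cells/ml) and peptide (final 40 µg/ml) in PBS at 37°C. A peptide-free control was included. At 10, 20 and 30 min, aliquots were plated on TSA and colonies counted after overnight growth. Blood cells were counted by hemocytometer under light microscopy.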

A short description of data set [4]: Stability in human serum assessed as drug remaining at 1 mg/ml after 8 hrs. The format is ADME, cell-free. Conditions: read-out: Stability. The gist of the method: (§1)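 At 0, 2, 4 and 8 h, 200-µl aliquots were quenched with 20 µl of 1% TFA, held 10 min at 4°C, and centrifuged. Remaining peptide was quantified by HPLC peak area relative to the unincubated sample. Triplicate runs.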

Data set [5] can be described thus: Toxicity in human erythrocytes assessed as hemolysis at 25 ug/ml relative to Triton X-100. The conditions noted are these: read-out: Activity. Type of data set: cell-based, Erythrocyte. The gist of the method:
(§2)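 Peptide (20 µl) was mixed with 180 µl of a 2.5% (vol/vol) human RBC suspension in PBS and incubated 30 min at 37°C. PBS was added and samples centrifuged 3 min at 10,000 x g; supernatant A540 was read. Hemolysis was expressed relative to a peptide-free PBS blank and 1% Triton X-100 as 100%.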

In data set [6] the test system is Listeria monocytogenes. Description: Antimicrobial activity against Listeria monocytogenes ATCC 19111 after 18 hrs by broth microdilution assay. Conditions: ATCC 19111, 18 h. Type of data set: functional. The gist of the method: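 Bacteria were grown overnight to stationary phase in Mueller-Hinton broth at 37°C and diluted to 2 x 10^5 CFU/ml. Line 3 used MHB plus 150 mM NaCl. Peptide stock (640 µg/ml in 0.01% acetic acid) was twofold serially diluted to 10 µg/ml, and 11 µl was added per 100 µl of cells. Turbidity was read after 18 h at 37°C; MIC was the minimum concentration visibly inhibiting growth.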
A general note: In broth dilution the organism is exposed to a series of concentrations in liquid medium.

Data set [7] has as its system Listeria monocytogenes. Kind of data set: Antimicrobial activity against Listeria monocytogenes ATCC 19111 infected in BALB/c mouse at 4 mg/kg, iv in presence of increasing concentration of mannan. Type of data set: functional, organism-based. More on the design: dose 4 mg/kg.
Data set [8] has as its system Listeria monocytogenes. Kind of data set: Antimicrobial activity against Listeria monocytogenes ATCC 19111 infected in BALB/c mouse at 4 mg/kg, iv in presence of increasing concentration of LTA. Type of data set: functional, organism-based. More on the design: dose 4 mg/kg.
Data set [9] in a line: Stability in human serum assessed as half life at 1 mg/ml. Type of data set: ADME, cell-free.
Data set [10] in a line: Toxicity in human erythrocytes assessed as hemolysis at 50 ug/ml relative to Triton X-100. The format is cell-based, Erythrocyte. Conditions: read-out: Activity. The gist of the method:
as §2

Data set [11] in a line: Toxicity in human erythrocytes assessed as hemolysis at 100 ug/ml relative to Triton X-100. Type of data set: cell-based, Erythrocyte. The conditions noted are these: read-out: Activity. The gist of the method: as §2
The test system of data set [12] is Staphylococcus aureus. Description: Antimicrobial activity against methicillin-resistant Staphylococcus aureus CCARM 3695 treated with supernatant containing 2 mg drug incubated for 10 mins with PBS containing 50 % normal human serum centrifuged for 3 hrs by radial diffusion assay. The format is functional, organism-based. The gist of the method:
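2 mg peptide incubated 10 min at 37°C in 2 ml PBS, either serum-free or with 50% heat-treated normal human serum. Spun 3 h at 295,000 x g, 4°C. Then 5 µl of supernatant tested by radial diffusion against mid-log MRSA (4 x 10^6 CFU/ml underlay, 3 h at 37°C, overlay, overnight); clear zones measured.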

Data set [13] is described as follows: Stability in human serum assessed as drug remaining at 1 mg/ml after 4 hrs. Type of data set: ADME, cell-free. Conditions: read-out: Stability. A digest of the protocol:
as §1

The subject of data set [14] is Listeria monocytogenes. Description: Antimicrobial activity against Listeria monocytogenes ATCC 19111 infected in BALB/c mouse assessed as survival of mouse at 4 mg/kg, iv administered 2 hrs after bacterial challenge measured after 4 days. The format is functional, organism-based. More on the design: dose 4 mg/kg. The gist of the method:
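Mice (n = 10) were infected by tail vein with 2 x 10^5 L. monocytogenes, grown 18 h at 37°C in brain heart infusion broth. A single i.v. dose of 4 mg/kg in 100 µl PBS was given 2 h after infection; PBS-treated infected mice served as vehicle control. Surviving mice were counted daily for 15 days.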

Usually MIC stands for the smallest concentration in the dilution series that meets the test's criterion for growth inhibition. High values mean a less susceptible organism, low ones a more susceptible organism. The term half-life denotes the time needed for the level to fall by half in the phase considered. Consider `CC(C)C[C@H](NC(=O)CNC(=O)[C@H](Cc1cnc[nH]1)NC(=O)[C@H](Cc1cnc[nH]1)NC(=O)[C@H](CC(C)C)NC(=O)[C@H](CC(C)C)NC(=O)[C@H](C)N)C(=O)N[C@@H](CC(N)=O)C(=O)N[C@@H](CSSC[C@H](NC(=O)[C@H](CC(N)=O)NC(=O)[C@H](CC(C)C)NC(=O)CNC(=O)[C@H](Cc1cnc[nH]1)NC(=O)[C@H](Cc1cnc[nH]1)NC(=O)[C@H](CC(C)C)NC(=O)[C@H](CC(C)C)NC(=O)[C@H](C)NC(=O)[C@H](CC(N)=O)NC(=O)[C@H](CC(C)C)NC(=O)[C@H](Cc1c[nH]c2ccccc12)NC(=O)[C@@H](N)CCCCN)C(=O)N[C@@H](C)C(=O)N[C@@H](CCCCN)C(=O)NCC(=O)N[C@H](C(=O)N[C@@H](CC(C)C)C(=O)N[C@@H](C)C(=O)O)C(C)C)C(=O)N[C@@H](C)C(=O)N[C@@H](CCCCN)C(=O)NCC(=O)N[C@H](C(=O)N[C@@H](CC(C)C)C(=O)N[C@@H](C)C(=O)O)C(C)C` (I: H-KWLNALLHHGLNCAKGVLA-OH / II: H-ALLHHGLNCAKGVLA-OH; disulfide I:13-II:9), for which the outcome in data set [1], in data set [7], in data set [12] and in data set [14] was Active. Further, the survival at 4 mg/kg in data set [2] is 90%. For the same compound, the Activity in data set [3] is reported as 3. In addition, the remaining at 8 h, 1 mg/ml in data set [4] stood at 39%. Besides, in [5], the hemolysis at 25 ug/ml amounted to 2.3%. For the same compound, the MIC in data set [6] amounted to 4 µg/mL (≈ 1.12 µM). For the same compound, the outcome in data set [8] was inactive. The half-life at 1 mg/ml in data set [9] was 6 h. In data set [10], the hemolysis at 50 ug/ml worked out at 4.5%. For the same compound, in [11], the hemolysis at 100 ug/ml amounted to 8.5%. In data set [13], the remaining at 4 h, 1 mg/ml was > 70%.

The values are drawn from ChEMBL document CHEMBL1151419, “Antimicrobial effect of halocidin-derived peptide in a mouse model of Listeria infection” (Antimicrob Agents Chemother, 2007).
